According to ChEMBL document CHEMBL1158415, “Synthesis, antimicrobial activity and QSAR studies of new 2,3-disubstituted-3,3a,4,5,6,7-hexahydro-2H-indazoles” (Bioorg Med Chem Lett, 2009):

How the values were obtained:
[1] = Octanol-water partition coefficient, log P of the compound; format: physicochemical
Aspergillus niger = experiment: Antifungal activity against Aspergillus niger after 7 days by tube dilution method; format: functional
Procedure, shortened: (§1)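 Tube dilution in Sabouraud dextrose broth, done in duplicate. DMSO test solution (10 µg/mL) is serially diluted to give 5, 2.5, 1.25, 0.625 and 0.312 µg/mL. Each tube gets 0.1 mL of spore/microbial suspension in saline, then is incubated at 25 °C for 7 d. MIC is read visually as the lowest concentration without turbidity, refined with intermediate concentrations. Fluconazole is the reference.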

Candida albicans = experiment: Antifungal activity against Candida albicans after 48 hrs by tube dilution method; format: functional
Procedure, shortened: as §1, with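 “5 down to” for “5, 2.5, 1.25, 0.625 and”, “yeast” for “spore/microbial”, “37” for “25”, “48 h.” for “7 d.”, “is” for “is read visually as”, “preventing” for “without”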

Staphylococcus aureus = experiment: Antibacterial activity against Staphylococcus aureus after 24 hrs by tube dilution method; format: functional
Procedure, shortened: (§2)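 Tube dilution in double strength nutrient broth-IP, done in duplicate. Test solution in DMSO (10 µg/mL) is serially diluted twofold into medium to give 5, 2.5, 1.25, 0.625 and 0.312 µg/mL. Each tube gets 0.1 mL of microbial suspension in saline, then is incubated at 37 °C for 24 h. MIC is the lowest concentration with no visible turbidity, refined by testing intermediate concentrations. Ciprofloxacin is the reference.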

Bacillus subtilis = experiment: Antibacterial activity against Bacillus subtilis after 24 hrs by tube dilution method; format: functional; procedure, shortened: as §2
Escherichia coli = experiment: Antibacterial activity against Escherichia coli after 24 hrs by tube dilution method; format: functional; procedure, shortened: as §2
Pseudomonas aeruginosa = experiment: Antibacterial activity against Pseudomonas aeruginosa after 24 hrs by tube dilution method; format: functional; procedure, shortened: as §2

SMILES	logP [1]	-logMIC (Aspergillus niger)	-logMIC (Candida albicans)	-logMIC (Staphylococcus aureus)	-logMIC (Bacillus subtilis)	-logMIC (Escherichia coli)	-logMIC (Pseudomonas aeruginosa)
COc1ccc(C2C3CCCCC3=NN2S(=O)(=O)c2ccccc2)cc1 (stereo not drawn)	4.6	2.57	2.61	2.57	2.47	2.57	2.61
Clc1ccc(C2NN=C3CCCCC32)cc1 (stereo not drawn)	4.4	2.27	2.27	2.07	2.07	2.19	2.19
Cc1ccc(S(=O)(=O)N2N=C3CCCCC3C2c2ccc(Cl)cc2)cc1 (stereo not drawn)	5.8	2.64	2.59	2.49	2.64	2.59	2.64
O=S(=O)(c1ccc(Cl)cc1)N1N=C2CCCCC2C1c1ccc(F)cc1 (stereo not drawn)	5.1	2.64	2.59	2.64	2.69	2.75	2.79
Cc1ccc(S(=O)(=O)N2N=C3CCCCC3C2c2ccc(F)cc2)cc1 (stereo not drawn)	5.4	2.67	2.57	2.47	2.62	2.62	2.67
O=S(=O)(c1cccc2ccccc12)N1N=C2CCCCC2C1c1ccc(F)cc1 (stereo not drawn)	6	2.66	2.61	2.61	2.66	2.71	2.77
O=[N+]([O-])c1ccc(S(=O)(=O)N2N=C3CCCCC3C2c2ccc(Cl)cc2)cc1 (stereo not drawn)	5.3	2.82	2.82	2.67	2.72	2.67	2.78
O=S(=O)(c1ccc(Cl)cc1)N1N=C2CCCCC2C1c1ccc(Cl)cc1 (stereo not drawn)	5.9	2.71	2.77	2.61	2.71	2.66	2.77
COc1ccc(C2C3CCCCC3=NN2S(=O)(=O)c2ccc(C)cc2)cc1 (stereo not drawn)	5.1	2.68	2.63	2.49	2.63	2.58	2.58
CS(=O)(=O)N1N=C2CCCCC2C1c1ccc(F)cc1 (stereo not drawn)	3.3	2.57	2.47	2.37	2.57	2.47	2.52
CS(=O)(=O)N1N=C2CCCCC2C1c1ccc(Cl)cc1 (stereo not drawn)	3.7	2.5	2.59	2.4	2.54	2.4	2.5
COc1ccc(C2C3CCCCC3=NN2S(=O)(=O)c2ccc(Cl)cc2)cc1 (stereo not drawn)	4.3	2.65	2.61	2.61	2.65	2.65	2.7
O=S(=O)(c1cccc2ccccc12)N1N=C2CCCCC2C1c1ccc(Cl)cc1 (stereo not drawn)	6.4	2.67	2.73	2.53	2.67	2.63	2.67
COc1ccc(C2C3CCCCC3=NN2S(C)(=O)=O)cc1 (stereo not drawn)	2.9	2.53	2.59	2.31	2.53	2.39	2.49
COc1ccc(C2C3CCCCC3=NN2S(=O)(=O)c2cccc3ccccc23)cc1 (stereo not drawn)	5.6	2.62	2.62	2.53	2.62	2.62	2.67
O=[N+]([O-])c1ccc(S(=O)(=O)N2N=C3CCCCC3C2c2ccc(F)cc2)cc1 (stereo not drawn)	4.9	2.76	2.65	2.7	2.76	2.76	2.81
COc1ccc(C2NN=C3CCCCC32)cc1 (stereo not drawn)	3.6	2.19	2.19	2.01	2.01	2.06	2.19
COc1ccc(C2C3CCCCC3=NN2S(=O)(=O)c2ccc([N+](=O)[O-])cc2)cc1 (stereo not drawn)	4.5	2.66	2.77	2.66	2.62	2.66	2.72
O=S(=O)(c1ccccc1)N1N=C2CCCCC2C1c1ccc(Cl)cc1 (stereo not drawn)	5.4	2.62	2.62	2.57	2.62	2.57	2.67
Fc1ccc(C2NN=C3CCCCC32)cc1 (stereo not drawn)	4	2.24	2.16	2.04	2.24	2.24	2.24
O=S(=O)(c1ccccc1)N1N=C2CCCCC2C1c1ccc(F)cc1 (stereo not drawn)	5	2.55	2.6	2.55	2.65	2.65	2.71
O=C(O)c1cn(C2CC2)c2cc(N3CCNCC3)c(F)cc2c1=O [CIPROFLOXACIN]				2.03	2.33	2.03	2.62
OC(Cn1cncn1)(Cn1cncn1)c1ccc(F)cc1F [FLUCONAZOLE]		3.16	3.16				
